H69AR growth 86K – proliferation blockers of H69AR lung cancer cells, primary screen, cell-based, human, 86K library; H69AR lung tumor viability, ATP luminescence, 72 h; hits give low values; viability, % at 10 µM; 85,000 tested, 6% active; AID 598, 2007;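 active = viability at or below 40%; inactive = viability above 40%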;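 note: multidrug resistant small cell line overexpressing MRP-1 efflux transporter; 100% = mean luminescence of untreated control wells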
HUVEC prolif 384 – inhibitors of HUVEC proliferation, primary screen, cell-based, 384-well; CellTiter-Glo luminescence, 72 h; hits give low values; viability, % at 10 µM (by protocol); 86,000 tested, 1.1% active; AID 648, 2007;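 active = viability at or below 30%; inactive = viability above 30%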;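 note: 100% = median luminescence of DMSO-only cell control wells on each plate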
Candida biofilm – clotrimazole potentiators killing Candida biofilms, primary screen, with clotrimazole, Alamar Blue | inhibition, % at 6 µM | 85,000 tested, 0.14% active | AID 834, 2007 | C. albicans biofilm + clotrimazole;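 active = inhibition above 20%; inactive = inhibition below 20%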;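 note: preformed 24 hr biofilms exposed to compound for 48 hr; 0% = biofilm without compound and 100% = blank killed by clotrimazole plus chlorhexidine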
PTEN del growth – growth suppression of PTEN-null HCT116, primary screen, cell-based, CellTiter-Glo; viability, % at 10 µM; 140,000 tested, 1.2% active; HCT116 PTEN-null viability, 60 h; hits give low values; AID 827, 2007;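 active = viability at or below a set limit, 4 SD under the median of all tested compounds, cut at about 3.7% in these data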;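 note: PTEN knockout HCT116 line with beta catenin targeted HCT116 as companion control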
Lung fibro prol – antiproliferative effect on LL 47 fibroblasts – human, LL 47 cells, CellTiter-Glo luminescence, primary screen; viability, % at 10 µM; LL 47 human lung fibroblast viability, ATP luminescence; hits give low values; AID 719, 2007; 85,000 tested, 1.1% active;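 active = viability at or below 50% in the single dose screen; inactive = viability above 50%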;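 note: compound exposure lasted 72 h before the ATP readout; 100% = median luminescence of untreated cell-only wells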
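Test system: LL 47 human lung fibroblasts; Quantity: 1,150 cells/well; Buffer or medium: IMEM plus 15% FBS; Dosing: tenfold compound dosing solution, DMSO at 0.1%; Timing: overnight cell rest, 72 h compound treatment at 37 °C; Detection: ATP-based CellTiter-Glo luminescent readout; Read-out basis: viability percentage against median untreated-cell control; Controls: cell-only wells, no compound.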
bCat KO growth – primary screen for growth suppressors in beta-catenin knockout HCT116 cells (colon tumor, human); HCT116 beta-catenin knockout viability, CellTiter-Glo, 60 h; hits give low values; viability, % at 10 µM; 140,000 tested, 1.5% active; AID 818, 2007;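 active = viability at or under a set limit, the compound median less 4 SD, cut at about 6% in these data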;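 note: 0% = Hyamine 1622 control at 20 µM and 100% = untreated cell control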
* hit, by the source's call; x = no result given. Many of the other results were omitted from the sample, so hits are more common in it than they were.

SMILES	H69AR growth 86K	HUVEC prolif 384	Candida biofilm	PTEN del growth	Lung fibro prol	bCat KO growth
COc1ccccc1C(=O)Nc1nc(-c2ccc(S(=O)(=O)N3CCOCC3)cc2)cs1	44.9	48.7	8.6	8.8	22.7*	5.7*
CCOC(=O)c1nn(-c2ccc(OCC)cc2)c2nc(-c3ccco3)c(C#N)c(=O)n12	x	x	x	75.8	x	76.9
Cc1ccccc1-n1nc(C(=O)c2cccs2)cc(-c2nc3ccccc3[nH]2)c1=N	37.8*	71.5	2.2	49.8	78.0	53.7
Cc1ccc(C(=O)Nc2ccccc2C(=O)NC(C(=O)O)C(C)C)cc1 (stereo not given)	94.1	92.6	5.5	0.8*	101.5	0.5*
N#Cc1c(-c2ccccc2)ccn(Cc2ccccc2Cl)c1=O	x	x	x	93.7	x	84.7
CCCCNc1nc(N)nc(-c2cc(Cl)ccc2O)n1	x	x	x	5.7	x	7.8
CCCOC(=O)c1c(-c2ccc(C)cc2C)csc1NC(=O)C1C2CCC(O2)C1C(=O)O (stereo not given)	x	x	x	88.8	x	83.5
CC(=O)CC(c1ccc([N+](=O)[O-])cc1)c1c(O)c2ccccc2oc1=O (stereo not given)	x	x	x	105.7	x	94.9
O=C(CNc1cccc2ccccc12)N/N=C/c1ccc([N+](=O)[O-])o1	x	x	x	4.9	x	4.7*
CCN(CC)S(=O)(=O)c1ccc(NC(=O)Nc2cccc(C(F)(F)F)c2)cc1	x	x	x	1.8*	x	1.4*
COc1ccccc1NC(=O)CN(Cc1ccco1)C(=O)c1cccs1	91.5	101.1	8.2	87.4	93.3	88.4
O=c1cc(C(Cl)(Cl)Cl)oc2c1ccc1ccccc12	x	x	x	2.6*	x	2.5*
CC(=C/c1ccco1)/C=N/NC(=O)CSc1nnc(SCc2ccc(C)cc2)s1	x	x	x	100.5	x	105.9
COc1ccc(C(=O)Nc2cc(C)c3c(=O)oc4ccccc4c3n2)cc1	38.7*	48.9	8.6	106.7	102.8	98.2
COc1cc(C(=O)Oc2ccccc2N)cc(OC)c1OC	85.6	95.2	4.2	90.4	116.9	99.9
O=C(N/N=C/c1ccc(F)cc1)c1sccc1OCc1ccc(F)cc1	x	x	x	15.2	x	14.4
CCCCCCC(=O)NC(Nc1ccc(S(N)(=O)=O)cc1)C(Cl)(Cl)Cl (stereo not given)	x	x	x	75.8	x	70.8
CCOC(=O)C1=C(C)NC2=C(C(=O)CC(c3cccs3)C2)C1c1cccs1 (stereo not given)	15.0*	41.5	5.8	17.6	57.5	18.4
COC(=O)c1ccc(Cl)c(NC(=O)NC2CCCCC2)c1	29.2*	86.7	10.7	98.5	102.0	95.4
COc1ccccc1N=c1oc2cc(O)ccc2cc1C(N)=O	x	x	x	64.7	x	64.4
COc1ccc2[nH]c(=O)c(CN(CC3CCCO3)C(=O)Nc3ccccc3OC)cc2c1 (stereo not given)	20.4*	64.1	-1.6	65.3	86.5	59.6
O=C(Cc1csc(-c2ccccc2)n1)Nc1ccc(C(F)(F)F)cc1	x	x	x	100.3	x	94.0
c1ccc(CN2CCN(c3nc(-c4ccccc4)nc(-n4ccnc4)n3)CC2)cc1	79.5	65.2	6.7	65.2	84.0	65.0
CCOC(=O)Cn1c(=N)n(CCOc2cccc(C)c2)c2ccccc21	87.8	97.2	8.9	99.4	92.7	91.5
O=C(N/N=C/c1ccccc1OCC(=O)N1CCCC1)C(=O)Nc1ccccc1F	x	x	x	65.1	x	63.2
SMILES	H69AR growth 86K	HUVEC prolif 384	Candida biofilm	PTEN del growth	Lung fibro prol	bCat KO growth
COc1ccc(/C=N/NC(=O)c2cccc(OC(F)(F)C(F)F)c2)cc1O	x	x	x	76.0	x	79.8
COc1ccc(-c2cc(C(F)(F)F)n3nc(C(=O)NCc4ccco4)c(Cl)c3n2)cc1	36.8*	52.8	0.5	8.4	70.8	4.4*
COc1ccccc1-c1cc(C(F)(F)F)nc(S(=O)(=O)CCCC(=O)NC(C)C)n1	x	x	x	4.0	x	6.0*
Cc1cccc(Nc2nc(NCc3ccco3)c3ccccc3n2)c1	x	x	x	1.8*	x	1.8*
COc1ccc(N(CC(=O)Nc2cc(Cl)ccc2OC)S(=O)(=O)c2c(C)noc2C)cc1	24.1*	42.0	3.1	15.6	48.5*	16.0
CCOc1cc(/C=N/NC(=O)C(=O)NCCCOC(C)C)cc(Br)c1O	x	x	x	92.3	x	96.8
COc1ccc(-c2cc(C(F)F)n3ncc(C(=O)N4CCN5CCCC5C4)c3n2)cc1 (stereo not given)	37.9*	98.0	8.4	58.8	96.7	59.1
COc1ccc(CC(=O)N2CCC(Nc3nc4ccccc4n3Cc3ccc(F)cc3)CC2)cc1	21.3*	70.7	3.1	69.5	89.2	76.2
CC(C)N1C(=O)C(Cc2nc3ccccc3c(=O)n2-c2ccccc2)c2ccccc21 (stereo not given)	x	x	x	65.5	x	61.9
CC(C)(C)c1ccccc1OCCCCCNCCO	10.9*	90.7	4.0	64.7	78.6	46.4
c1cn(CCCNc2ncnc3sc4c(c23)CCC4)cn1	89.0	90.5	9.5	88.4	88.3	103.2
N=c1n(CC(=O)c2ccc([N+](=O)[O-])cc2)c2ccccc2n1Cc1ccccc1	x	x	x	1.8*	x	1.7*
C/C(=N\NC(=O)c1ccccc1-n1cccc1)C1CC1	x	x	x	93.5	x	84.9
Cc1cc(C)nc(SC2=CS(=O)(=O)c3ccccc32)n1	5.8*	93.6	3.4	1.8*	58.1	2.0*
COc1ccc2cc(C(=O)N/N=C/c3sc4ccccc4c3O)ccc2c1	x	x	x	4.3	x	3.1*
O=C(Nc1ccc(Cl)cc1-c1nc2ccccc2s1)c1ccco1	30.1*	41.5	4.5	65.5	90.0	62.9
CC(C)(C)C(=O)/C=c1\[nH]c(=O)/c(=C\c2ccc(F)cc2)s1	17.7*	65.8	6.8	37.7	74.8	38.9
CCOC(=O)Nc1ccc2c(c1)N(C(=O)CCN1CCOCC1)c1ccccc1S2	x	x	x	87.8	x	96.5
CCn1c(SCC(=O)Nc2nc3ccc(OC)cc3s2)nc2c1c(=O)n(C)c(=O)n2C	17.1*	72.7	-0.7	65.8	93.9	69.0

High-throughput results from PubChem BioAssay.
